Screening data from PubChem BioAssay.
MC4R ag barr = MC4R agonists recruiting beta-arrestin, primary screen, cell-based, luminescence, agonist arm of biased-ligand search. Melanocortin receptor 4 (Homo sapiens), P32245. U2OS MC4R beta-arrestin complementation; percent of melanotan II response, DMSO zero. activation, % at 8.9 µM. 360,000 tested, 0.98% active. AID 540308, 2011;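 active = activation above a per-plate cutoff, the mean activation of sample wells on that plate plus 3 SD, cut at about 8% in these data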
AI-2 QS mod = Vibrio harveyi AI-2 quorum sensing modulators, primary screen, JMH597 strain, luminescence/OD600 ratio; activity change, % at 7.5 µM; AID 2094, 2009; Vibrio harveyi JMH597 AI-2 luminescence/OD600 ratio, 9 h; active compounds read low; strain lacks LuxN and CqsS sensors; 0 = neutral-control median; 300,000 tested, 0.4% active; in the data active = activity change below about -75%, passing the limit was not always enough;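 note: luminescence divided by OD600 gain over 9 h not by final OD600 alone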
NTR1 agonist = agonists of human NTR1, primary screen, imaging, U2OS cells, beta-arrestin-GFP, high content; Neurotensin receptor type 1 (Homo sapiens), P30989; NTR1-U2OS beta-arrestin-GFP spot imaging, agonist mode; activation, % at 20 µM; 330,000 tested, 0.17% active; AID 493036, 2011;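 active = activation at or above 40% of the spot to cytoplasm intensity ratio, with at least 20 cells analyzed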
MC4R antagonist = MC4R antagonists of cAMP signaling, primary screen, cell-based, TR-FRET, antagonist arm of biased-ligand search. Melanocortin receptor 4 (Homo sapiens), P32245. MC4R-expressing cells, MTII-stimulated cAMP, LANCE TR-FRET. inhibition, % at 6.5 µM. 360,000 tested, 0.48% active. AID 540295, 2011;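 active = inhibition above its plate's cutoff, the mean of tested wells on that plate plus 3 SD, cut at about 29% in these data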
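Assay system: U2OS cells stably expressing human melanocortin 4 receptor (MC4R) / Dosing: 6.5 µM / Timing: compound 30 min, challenge 1 h, detection 1 h / Measured by: Eu-cAMP/anti-cAMP TR-FRET, emission 671 nm / Replicates: singlicate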
MC4R barr conf = MC4R beta-arrestin agonists, retest, confirmation, cell-based, luminescence, U2OS | 2,400 tested, 31% active | U2OS MC4R beta-arrestin recruitment; scaled DMSO 0%, Melanotan II 100% | AID 602192, 2012 | shares compounds with MC4R ag barr | activation, % at 8.9 µM;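 active = mean activation across replicates above the hit cutoff set in the earlier primary screen, cut at about 8% in these data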
MOR DOR agonist = agonists of MOR-DOR heterodimerization, counter-screen for MC4R biased agonist project, cell-based, luminescence. shares compounds with MC4R ag barr. U2OS PathHunter beta-arrestin, beta-gal luminescence; percent of deltorphin B response, DMSO zero. activation, % at 9.2 µM. 2,400 tested, 5.8% active. AID 602194, 2012;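 active = mean activation across replicates exceeds the hit threshold derived in the earlier primary screen, cut at about 18% in these data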
Target sequence (P35372 whole entry, looked up): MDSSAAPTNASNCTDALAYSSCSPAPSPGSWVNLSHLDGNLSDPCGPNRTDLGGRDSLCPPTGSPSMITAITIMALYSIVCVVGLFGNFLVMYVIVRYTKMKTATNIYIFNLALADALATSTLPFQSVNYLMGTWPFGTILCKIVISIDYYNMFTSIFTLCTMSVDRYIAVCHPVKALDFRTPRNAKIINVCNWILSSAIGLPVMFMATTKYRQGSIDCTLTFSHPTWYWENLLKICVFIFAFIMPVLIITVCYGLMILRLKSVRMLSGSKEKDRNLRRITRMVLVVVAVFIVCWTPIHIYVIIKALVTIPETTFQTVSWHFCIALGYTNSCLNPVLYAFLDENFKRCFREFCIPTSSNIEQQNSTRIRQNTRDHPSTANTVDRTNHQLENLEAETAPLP
Target sequence (P41143 whole entry, looked up): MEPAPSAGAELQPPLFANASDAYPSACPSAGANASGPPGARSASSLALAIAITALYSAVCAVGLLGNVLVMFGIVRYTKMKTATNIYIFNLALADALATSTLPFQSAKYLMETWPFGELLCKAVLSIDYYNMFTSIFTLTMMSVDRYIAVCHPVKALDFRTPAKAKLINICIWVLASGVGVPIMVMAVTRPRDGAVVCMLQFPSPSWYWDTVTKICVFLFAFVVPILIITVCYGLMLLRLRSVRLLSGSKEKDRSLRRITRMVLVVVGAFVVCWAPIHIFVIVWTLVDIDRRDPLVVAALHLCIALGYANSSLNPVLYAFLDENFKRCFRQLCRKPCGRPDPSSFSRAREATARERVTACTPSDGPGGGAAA
Hits are given with their value; . = inactive; / = not tested or not shown. In the library only some 1.8% were active in any assay of this set; here they are far more common.

SMILES	MC4R ag barr	AI-2 QS mod	NTR1 agonist	MC4R antagonist	MC4R barr conf	MOR DOR agonist
CC(=O)Nc1cc(-c2cccc(C(=O)N(C)C)c2)cn2c(-c3ccc(C(C)=O)cc3)cnc12	11	/	/	.	.	.
O=C(Nc1ccc(S(=O)(=O)N2CCOCC2)cc1)c1ccccc1Br	.	.	.	.	/	/
Cc1nn(CC(=O)NCc2cccc3ccccc23)c(=O)c2ccccc12	19	.	.	.	.	.
CCOC(=O)C(=Cc1ccc(OCc2ccc([N+](=O)[O-])cc2)c(OC)c1)C(=O)OCC	.	.	.	.	/	/
CCCCCCCCCC(=O)N[C@@H]1c2cc(OC)c(OC)cc2C[C@H]1O	.	/	.	.	/	/
CC(=O)N1CCc2cc(S(=O)(=O)CCC(=O)NCCc3ccc(Cl)cc3)ccc21	.	.	.	.	/	/
CCCCOc1cc(C(=O)NCCN(CC)CC)c2ccccc2n1	.	.	.	.	/	/
Cc1ccsc1/C=N/Nc1nc2ccccc2s1	9.9	.	.	.	.	.
COc1cccc(-c2sc3ccccc3c2-c2ccc(OCCN(C)C)cc2)c1	29	/	.	.	56	.
Cc1ccc(C(=O)NNC(=O)Cc2nc3nc(C)cc(C)n3n2)cc1	.	.	.	.	/	/
Cc1cccc(N2C(=O)CC(SC(=Nc3ccccc3)Nc3ccccc3)C2=O)c1 (stereo not given)	.	.	.	.	/	/
O=C(COC(=O)/C=C/c1ccco1)NC1CCCCC1	.	/	.	.	/	/
CCOC(=O)C1=C(N)c2ccccc2CC1C(C)C (stereo not given)	10.6	.	.	.	.	.
CCN1C(=O)[C@H]2[C@@H](c3ccc(-c4ccc(Cl)c(Cl)c4)c(OC)c3)N[C@@](Cc3ccccc3)(C(=O)OC)[C@H]2C1=O	.	.	.	.	/	/
CCC1CCCCN1CCCNC(=O)C1CC(=O)N(CCc2ccccc2)C1 (stereo not given)	.	.	.	.	/	/
Cc1cc(C)c(CN2CCN(CCCn3cnc(C(=O)Nc4ccc(C)c(C)c4)n3)CC2)c(C)c1	15.5	/	/	.	23.8	.
CCc1cc(-c2nnn(CCC3COCCO3)c2CC)cc(CC)c1-c1cn(Cc2ccc3ccccc3c2)nn1 (stereo not given)	.	/	/	.	/	/
O=C(Nc1ccc2ccccc2c1)c1ccccc1Cl	.	/	/	.	/	/
Cc1ccc(S(=O)(=O)Nc2ccc(-c3nc4ccc(C)cc4s3)cc2)cc1	14	.	.	.	15	.
Cc1cc(C)c2cc(C(=O)N3CCN(c4ncccc4C(F)(F)F)CC3)[nH]c2c1	12	.	.	.	.	.
COc1ccc(NC(=O)CN(c2ccc(OC)cc2)S(=O)(=O)c2ccc(OC)c(OC)c2)cc1	.	.	.	.	/	/
COc1ccc(-c2csc(C3=C(O)CN(Cc4ccc(Cl)cc4)C3=N)n2)cc1OC	102.5	.	.	.	21.3	.
Cc1cccc([C@@H]2[C@@H]3C(=O)N(Cc4ccccc4)C(=O)[C@@H]3[C@]3(Cc4ccccc4)C(=O)N(c4ccc(C(F)(F)F)cc4)C(=O)N23)c1	.	.	.	.	/	/
O=C(Nc1ccc(O)cc1)c1cc2ccccc2c(=O)s1	.	.	.	.	/	/
Nc1ccccc1SC/C=C/CSc1ccccc1N	.	.	.	.	/	/
SMILES	MC4R ag barr	AI-2 QS mod	NTR1 agonist	MC4R antagonist	MC4R barr conf	MOR DOR agonist
COc1ccc(NC(=O)CN2C(=O)NC(c3ccccc3)(c3ccccc3)C2=O)cc1OC	.	.	.	.	/	/
COc1ccc(/C=N/NC(=O)c2ccc(COc3ccccc3Cl)o2)cc1	9.9	.	.	.	.	.
O=C(COc1ccc2c(c1)CCC2)NCc1ccc(Cl)cc1	11.5	.	.	.	.	.
c1ccc(-c2sc3ccccc3c2-c2ccc(OCCN3CCCC3)cc2)cc1	14	/	.	.	32	.
CNS(=O)(=O)c1cccc(C(=O)OC2CCOC2=O)c1 (stereo not given)	.	.	.	.	/	/
COc1cccc(-c2sc3ccccc3c2-c2ccc(OCCN3CCCC3)cc2)c1	11	/	.	.	46	.
O=C(Nc1cnccn1)c1ccc(Cl)cc1	.	.	.	.	/	/
COc1ccc(-c2cc(NC(C)=O)c3ncc(-c4cccc(C(F)(F)F)c4)n3c2)c(OC)c1	25.9	/	/	.	25.5	.
CC(=O)Nc1cc(-c2cccnc2)cn2c(-c3cccc(C(F)(F)F)c3)cnc12	28.4	/	/	.	28.9	.
CCOc1cc(/C=N/NC(=O)CSc2nnc(C)s2)ccc1OCc1ccccc1Cl	11.2	.	.	.	.	.
COc1ccc(OC)c(-c2cc(C(=O)NCc3ccc(Cl)cc3)no2)c1	10	.	.	.	.	.
CC(=O)Nc1cc(-c2cccc(C(=O)N(C)C)c2)cn2c(-c3ccccc3)cnc12	.	/	/	.	/	/
CC(C)(C)C1CCC(C(=O)Nc2ccccc2)CC1 (stereo not given)	10.4	.	.	.	.	.
CCCCc1nnc(NC(=O)c2ccc3c(=O)n4c(nc3c2)CCC4)s1	.	.	.	.	/	/
CC(=O)Nc1cc(-c2ccc(N(C)C)cc2)cn2c(-c3ccc(F)cc3)cnc12	123	/	/	.	70	.
CC(=O)Nc1cc(-c2ccccc2)cn2c(-c3cccc(C(C)=O)c3)cnc12	21	/	/	.	20	.
COc1cc(OC)cc(-c2c(C#Cc3ccsc3)c3cc(-c4cccc5[nH]ccc45)ccc3n2C)c1	.	/	.	.	/	/
O=C(Nc1ccc2ccccc2c1)c1ccc(Cl)cc1Cl	12.2	.	.	.	.	.
CN1C(=O)/C(=C/c2ccc(OCc3ccccc3F)cc2)NC1=S	20.1	.	.	.	.	.
O=C1c2cccnc2C(=O)N1Cc1ccc(S(=O)(=O)N2CCN(c3ccc(Cl)cc3)CC2)cc1	11.0	.	.	.	.	.
CCOc1cc(NC(=S)NCC(C)C)c(OCC)cc1NC(=O)c1cccs1	14.6	.	.	.	.	.
COC(=O)c1c(C(=O)OC)c2c(-c3ccccc3)cc3cccc1n32	.	/	/	.	/	/
CCc1cc2cccc(C)c2nc1SCC(=O)NC1CCCC1	.	.	.	.	/	/
CC1(C(=O)NS(=O)(=O)C2CC2)CCN(C(=O)c2ccc3c(c2)OCO3)C1 (stereo not given)	.	/	/	.	/	/
O=S(=O)(c1ccc2nc(-c3ccccc3)[nH]c2c1)N1CCN(c2ccc(Cl)cc2)CC1	10.7	.	.	.	.	.
